L major viab – inhibitors of Leishmania major promastigote growth. Leishmania major promastigotes, resazurin fluorescence viability. inhibition, % at 10 µM. 9% of 200,000 active. AID 1063; in the data active means inhibition above about 50%;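 further: promastigotes grown with compound for 44 hours at 28 °C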
ABCB1 block – blocks JC-1 efflux by human ABCB1 transporter; P08183; inhibition, % at 6.6 µM; 0.067% of 190,000 active; CCRF-Adr cells, flow cytometry; in the data active means inhibition above about 40%;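 further: 0% = vehicle and 100% = reference inhibitor; higher value means more JC-1 retained so stronger ABCB1 efflux block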
WT yeast gro inh – growth inhibition of WT yeast, mitochondrial fusion screen; 2.1% of 190,000 active; inhibition, % at 10 µM; AID 1362; mitochondrial fusion phenotypic screen, WT strain; in the data active means inhibition above about 58%; tested in S. cerevisiae
RAM inhibit – yeast RAM network inhibition. inhibition, % at 50 µM. AID 868. 1.8% of 190,000 active. S. cerevisiae dse1pr::URA3 reporter, 5-FOA growth OD615, 2 d; analog-sensitive cbk1-as2 kinase mutant strain;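 active means inhibition above a set limit, 3 SD over mean compound inhibition, cut at about 8.4% in these data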;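 further: 0% = DMSO-only wells with no growth and 100% = 10 µM 1-NA-PP1 full growth; inhibition rescues growth on 5-FOA so higher OD means more RAM inhibition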
ABCG2 block – inhibitors of human ABCG2 transporter, ABCB1 counter-screen; Q9UNQ0; IgMXP3 cells, JC-1 efflux, flow cytometry; inhibition, % at 6.6 µM; 0.1% of 190,000 active;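 active means inhibition above 80%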;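 further: 0% = DMSO and 100% = nicardipine control wells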
Target sequence (Q9UNQ0 whole entry, looked up): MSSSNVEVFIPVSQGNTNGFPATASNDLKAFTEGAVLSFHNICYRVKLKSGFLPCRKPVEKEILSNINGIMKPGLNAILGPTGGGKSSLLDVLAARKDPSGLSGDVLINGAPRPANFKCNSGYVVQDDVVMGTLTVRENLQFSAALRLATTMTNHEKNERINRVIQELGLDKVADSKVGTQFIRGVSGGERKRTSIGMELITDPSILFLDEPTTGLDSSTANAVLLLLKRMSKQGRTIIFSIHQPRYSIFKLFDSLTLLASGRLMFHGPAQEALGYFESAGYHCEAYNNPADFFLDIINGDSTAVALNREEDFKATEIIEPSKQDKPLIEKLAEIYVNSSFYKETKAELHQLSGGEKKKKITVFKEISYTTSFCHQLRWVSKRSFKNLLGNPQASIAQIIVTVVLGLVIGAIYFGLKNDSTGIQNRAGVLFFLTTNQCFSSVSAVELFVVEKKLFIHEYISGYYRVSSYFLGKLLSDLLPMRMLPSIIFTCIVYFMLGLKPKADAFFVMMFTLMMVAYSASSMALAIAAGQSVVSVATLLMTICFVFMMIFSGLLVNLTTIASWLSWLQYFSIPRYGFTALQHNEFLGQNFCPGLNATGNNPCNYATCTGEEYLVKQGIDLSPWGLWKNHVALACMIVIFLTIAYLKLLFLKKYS
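Measure – % inhibition of efflux relative to nicardipine and DMSO · Test system – ABCG2 IgMXP3 and barcoded ABCB1 CCRF-Adr cell mix · Control set – nicardipine as high control, DMSO as low control · Compound – one concentration, 6.6 µM final · Signal – flow cytometry of retained JC-1 fluorescence · Timing – 10 min exposure at 25 °C with rotation, no wash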
The depositor's hits bear a star; . = no result shown. Compounds with a hit are over-represented: about 12% of the library has one in this group of screens.

SMILES	L major viab	ABCB1 block	WT yeast gro inh	RAM inhibit	ABCG2 block
Cc1ccc(C(=O)C2(C)C3c4cc(Br)ccc4OC(=O)C32C(=O)c2ccco2)cc1 (stereo not given)	-3	0	-4	3	1
CCN(CC)c1ccc(S(=O)(=O)N(CC)CC)cc1NC(=O)c1cccnc1	22	2	-13	0	8
O=C(Nc1ccc(Cl)c(C(F)(F)F)c1)NC1CC2CCCC(C1)N2C1CC1 (stereo not given)	60*	.	.	.	.
CCN(CC)C(=O)CSc1nnc(-c2ccc(S(=O)(=O)N3CCCC3)cc2)o1	99*	0	3	3	1
CCOc1cccc(C(=O)NNC(=O)CCC(=O)O)c1	0	1	3	1	7
O=C(c1ccc(Cl)cc1)N1CCN(c2ccc([N+](=O)[O-])c(NCc3cccnc3)c2)CC1	85*	.	.	.	.
CCOC(=O)N/N=C\C=C\c1ccc2c(c1)OCO2	-2	0	12	2	7
CCC(=O)Nc1cccc(NC(=S)NC(=O)c2ccccc2Cl)c1	-3	1	3	3	25
Fc1ccccc1Cn1c2[n+](c3ccc(C(F)(F)F)cc31)CCCCC2	14	1	14	1	7
CC1=CC(C)(C)N2C(=O)C3(C(C#N)=C(N)OC4=C3C(=O)CC(C)(C)C4)c3cccc1c32 (stereo not given)	0	1	-2	4	3
COc1ccc(N=c2oc3c(OC)cccc3cc2C(=O)NCc2ccco2)c(OC)c1	4	1	6	7	5
Cc1cccc(NC(=S)N(CCN2CCOCC2)Cc2cc3cc4c(cc3[nH]c2=O)OCCO4)c1	25	0	-11	1	4
Cc1cccc(N2C(=N)SCC2=O)c1C	54*	0	-4	2	-2
O=C(CSc1nnc(-c2ccccc2)n1Cc1ccco1)NCc1ccc2c(c1)OCO2	4	2	2	0	5
O=C(O)c1ccc(-c2ncc[nH]2)cc1	0	0	-5	0	0
Cc1cc(Oc2ccccc2)nc(NCc2ccccc2)n1	10	1	27	1	2
Cc1noc(C)c1CSc1ccccc1C(=O)Nc1nccs1	0	1	21	1	4
Nc1nc(COc2ccc3ccccc3c2)cs1	-5	0	75*	0	4
CC1(C)CC2(CC(c3ccccc3F)c3ccc(O)c(O)c3O2)NC(=S)N1 (stereo not given)	-3	0	-8	-1	-1
CC1CCCCC1NCC(=O)NCc1ccc(F)cc1 (stereo not given)	-5	0	-10	0	0
COc1ccc(C(=O)CSc2nc(C)cc(=O)[nH]2)cc1	-11	-5	3	2	-6
Cc1c(C2Nc3ccccc3NC3=C2C(=O)CC(C)(C)C3)cnn1C (stereo not given)	12	0	-16	0	0
O=C(NCc1ccc(Cl)cc1Cl)C1CCN(S(=O)(=O)c2ccc3c(c2)OCCCO3)CC1	9	6	1	0	16
CCOC(=O)NN1C(=O)c2ccccc2NC1c1ccc(OC)cc1OC (stereo not given)	-2	1	4	-1	0
CCN(CC)c1ccc(NC(=O)C2=CCN(S(=O)(=O)c3ccc(F)cc3)CC2)c(C)c1	11	-1	-1	1	0
SMILES	L major viab	ABCB1 block	WT yeast gro inh	RAM inhibit	ABCG2 block
COc1ccc(COc2cc(-c3cccc(OC)c3)nc3ccc(NC(=O)c4ccc(C)cc4)cc23)cc1	32	-1	-6	8.6*	-4
O=C1c2ccccc2C(=O)c2c1oc(C(F)(F)F)c2C(=O)c1ccccc1	99*	1	-3	1	1
Cc1cc(C)c(S(C)(=O)=O)c(S(=O)(=O)c2ccc(Cl)cc2)n1	-4	0	-12	3	1
O=C1c2ccccc2C(=O)N1CCCCN(C(=O)c1cccc([N+](=O)[O-])c1)c1ccc(Cl)cc1	54*	1	-11	4	0
CCCn1nc(C(=O)OCC(=O)NC(C)c2ccccc2)c2ccccc2c1=O (stereo not given)	-4	1	-9	2	6
O=C(NCCc1c[nH]c2ccccc12)C(=O)NCC1OCCN1S(=O)(=O)c1ccccc1 (stereo not given)	70*	1	-3	1	21

Compound activity as filed in PubChem.
